TPT1 inhibitor: Candida albicans TPT1 enzyme inhibitors, primary screen, biochemical, fluorescence polarization | tRNA 2'-phosphotransferase TPT1 (Candida albicans SC5314) | recombinant caTPT1, FP RNA substrate dephosphorylation | inhibition, % at 5 µM | 0.81% of 300,000 active;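 active = inhibition above the mean of all tested compounds plus 3 SD, set per screening campaign, cut at about 24% in these data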;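 note: plate controls were DMSO alone for no effect and ferristatin control at 100 nM for full effect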
Myeloid diff MLP: induction of myeloid progenitor differentiation, primary screen, cell-based, flow cytometry, MLPCN library | ER-HoxA9 myeloid progenitors, lysozyme-GFP differentiation | calls only at 10 µM | 1% of 360,000 active;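 active = normalized GFP-positive differentiation at or above the plate's own cutoff, the solvent-only control mean plus 3 SD; inconclusive = no clear call, values can overlap the other calls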;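 note: cells exposed to compound for four days before flow analysis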
CSN inh: inhibitors of CSN-mediated cullin deneddylation, primary screen, biochemical, fluorescence polarization, uHTS. COP9 signalosome complex subunit 5 (Homo sapiens), Q92905. Purified CSN, SCF-Nedd8-OG deneddylation. inhibition, % at 12.5 µM. 0.38% of 360,000 active. AID 651999, 2013;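 active = pattern-corrected inhibition above about 35%, with an unprinted fluorescence ratio check between 0.5 and 1.5, limit read from the data, passing the limit was not always enough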;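 note: 0% = enzyme with substrate and 100% = substrate without enzyme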
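Assay system: Purified human Csn5 enzyme expressed in HEK293T cells | Amount: Enzyme 0.24 nM | Measured by: Fluorescence polarization readout | Medium: Tris/NaCl/DTT buffer, pH 7.5 | Compound dosing: One concentration, 12.5 µM, 0.25% DMSO | Times: 90 min incubation of compound, enzyme and substrate at room temperature | Control set: no-enzyme wells high, enzyme-with-substrate wells low | Read-out: % inhibition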
Rpn11 inh: Rpn11 (PSMD14) deubiquitinase inhibitors, primary screen, biochemical, fluorescence polarization, uHTS; 0.59% of 360,000 active; AID 588493, 2011; human 26S proteasome, Ub4-pepOG fluorescence polarization; 20S core pre-blocked with epoxomicin; inhibition, % at 20 µM;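 active = inhibition at 20 µM, scaled to each plate's controls, above about 33%, limit read from the data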
Target sequence (O00487 whole entry, looked up): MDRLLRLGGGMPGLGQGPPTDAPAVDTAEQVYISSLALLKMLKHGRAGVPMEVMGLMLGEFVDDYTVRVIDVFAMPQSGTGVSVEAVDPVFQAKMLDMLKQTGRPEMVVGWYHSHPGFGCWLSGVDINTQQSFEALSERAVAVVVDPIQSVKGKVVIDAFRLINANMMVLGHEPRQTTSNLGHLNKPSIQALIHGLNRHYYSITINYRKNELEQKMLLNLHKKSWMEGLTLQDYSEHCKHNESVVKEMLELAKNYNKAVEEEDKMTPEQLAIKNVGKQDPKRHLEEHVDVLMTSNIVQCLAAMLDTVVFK
HNF4A DNA FP: change in binding of human HNF4A to DNA, primary screen, biochemical, fluorescence polarization, FITC-DNA; 0.3% of 360,000 active; Hepatocyte nuclear factor 4-alpha (Homo sapiens), P41235; activity change, % at 10 µM; 1 h; AID 1224865, 2016; in the data active = activity change above about 30%, passing the limit was not always enough
Rpn11 inh conf: Rpn11 (PSMD14) deubiquitinase inhibitors, confirmation, biochemical, fluorescence polarization, single concentration. shares compounds with Rpn11 inh. purified human 26S proteasome, Ub4-pepOG fluorescence polarization; proteasome pretreated with epoxomicin. inhibition, % at 20 µM. 29% of 1,900 active. AID 602318, 2012
MMP-2 inh: MMP-2 enzyme inhibition, confirmation, counter-screen for RPN11 inhibitor project, biochemical, fluorescence, single concentration; shares compounds with Rpn11 inh; recombinant MMP-2, FRET peptide cleavage fluorescence; inhibition, % at 20 µM; 4% of 1,900 active; AID 602330, 2012;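 note: human MMP-2 activated beforehand with APMA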
Thrombin inh: bovine thrombin protease inhibition, confirmation, counter-screen for Rpn11 inhibitor project, biochemical, fluorescence polarization, single concentration; shares compounds with Rpn11 inh; bovine thrombin cleavage of Ub4-pepOG; inhibition, % at 20 µM; 13% of 1,900 active; AID 602333, 2012;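 active = mean inhibition at least 40% at 20 µM, or signal 3 deviations below plate average, so some actives read negative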;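 note: plate controls were thrombin with DMSO for no effect and buffer wells lacking thrombin for full effect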
Numbers without * were called inactive; i = inactive; ? = inconclusive; / = not tested or not shown; + = active, no number. The list is not random: actives were taken first. Their share in the collection is about 2.3%. Cut-off read from the data, not from the text of the source, unless noted: active = inhibition above about 40%; inactive = the rest.

SMILES	TPT1 inhibitor	Myeloid diff MLP	CSN inh	Rpn11 inh	HNF4A DNA FP	Rpn11 inh conf	MMP-2 inh	Thrombin inh
COc1ccc(C)cc1S(=O)(=O)N(C)CC(=O)NCc1ccco1	-2.5	i	0.0	0.6	2.0	/	/	/
COc1ccc(-c2nnc(SCC(=O)NCc3cccs3)n2C(C)C)cc1	1.6	i	-4.0	38.7*	3.2	10.1	-10.0	-1.3
CC(=O)c1sc(NC(=O)CCCOc2ccc(Cl)cc2)nc1C	3.9	i	4.7	77.1*	23.5	11.7	13.6	-9.5
OCCC1CN(Cc2ccon2)CCN1Cc1ccc(F)c(F)c1 (stereo not drawn)	0.7	i	-2.7	-3.3	-3.6	/	/	/
Cc1ccc(Nc2nc(-c3ccc(C)cc3)c(CC(=O)O)s2)cc1	8.6	?	64.8*	76.4*	16.0	33.3	9.8	19.7
O=C(COC(=O)c1cc(=O)[nH]c2ccccc12)NC1CCCCC1	/	i	-3.4	-1.3	0.9	/	/	/
NC(=O)c1nsc(C(=O)N(Cc2cccnc2)C(C(=O)NCc2ccc(F)cc2)c2ccc(O)cc2)c1N (stereo not drawn)	2.4	i	2.3	5.1	-1.6	/	/	/
NC1=NC[C@@H](CC2CCCCC2)N1CCc1cc(C(F)(F)F)cc(C(F)(F)F)c1	/	i	3.1	71.8*	8.7	8.9	-5.9	-22.1
O=C(N/N=C/C=C/c1ccccc1)c1cc2c(ccc3ccccc32)o1	-3.6	i	41.8*	99.2*	1.9	-10.1	2.4	-28.0
CC(C)CC(c1nnnn1C1CCCCC1)N1CCN(C(=O)c2ccco2)CC1 (stereo not drawn)	-1.7	?	-4.7	-11.8	2.5	/	/	/
CCOC(=O)c1c(NC(=O)C2=C(C)NC(=S)NC2c2ccc(F)cc2F)sc(C)c1C (stereo not drawn)	-1.2	i	-11.6	38.4*	-0.6	-14.5	10.8	-20.1
Cc1cccc(C(=O)NCC(=O)OC(C)C(=O)Nc2ccc(Cl)cn2)c1 (stereo not drawn)	2.1	i	2.3	1.6	1.1	/	/	/
Cc1ccc(-c2nc3cc(C)c(Br)c(C)n3c2CC(C)(C)C)cc1	/	i	-0.8	-6.5	-0.1	/	/	/
Cc1cccc(NC(=O)/C(=C\c2ccco2)NC(=O)c2cccs2)c1	12.1	i	8.1	32.1*	13.6	3.9	-5.2	6.6
CCN1C(=O)CS/C1=N\S(=O)(=O)c1ccccc1	-4.3	i	1.8	-1.2	-4.1	/	/	/
Cc1cc(N2CCCC2)ccc1/C=N/n1cnnc1	3.5	+	28.2	47.1*	21.1	-22.7	-58.6	-12.1
COCCNS(=O)(=O)c1cc(OC)ccc1OC	1.1	i	4.5	-1.4	0.5	/	/	/
COc1ccc(CCn2c(O)cc3nn(-c4nc5ccccc5s4)c(=O)c-3c2C)cc1	23.5	i	61.8	54.9*	-30.5	7.6	-5.6	16.3
Nc1ccccc1Nc1cc(-c2ccccc2)[nH]n1	/	+	10.5	42.9*	13.0	0.1	10.5	7.3
COc1ccc(OC)c(CN2C(=O)CSCC2(C)C(=O)Nc2c(C)cccc2C)c1 (stereo not drawn)	/	i	5.4	/	4.1	/	/	/

Bioassay records deposited in PubChem by several laboratories.
